The source of these data is ChEMBL document CHEMBL3272127, “Synthesis and kinetic evaluation of S- and N-substituted cysteinylglycines as inhibitors of glyoxalase I” (J Med Chem, 1977).

Experiment [1] in a line: Noncompetitive inhibition of yeast glyoxalase 1 assessed as inhibition of product formation by double reciprocal plot method. Also on record: species or system Saccharomyces cerevisiae. The procedure, abridged: (§1)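 Yeast glyoxalase I, diluted to 20 µg/ml in 30% glycerin with 0.1% BSA. Assays ran at 30 °C in 0.05 M phosphate buffer, pH 6.6. Methylglyoxal, reduced glutathione, inhibitor and buffer were preincubated 3 min to form the hemimercaptal, then enzyme was added. Product formation was followed at 240 nm.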

Experiment [2] concerns Saccharomyces cerevisiae. The experiment can be described thus: Competitive inhibition of yeast glyoxalase 1 assessed as inhibition of product formation by double reciprocal plot method. An outline of the steps: as §1
In experiment [3] the test system is Saccharomyces cerevisiae. Description: Binding affinity to active site of yeast glyoxalase 1 using hemimercaptal as substrate at 0.005 to 0.015 mM in presence of free glutathione.
A short description of experiment [4]: Binding affinity to yeast glyoxalase 1 assessed as inhibition of product formation by double reciprocal plot method. Also on record: species or system Saccharomyces cerevisiae. The procedure, abridged: as §1
In experiment [5] the test system is Saccharomyces cerevisiae. The experiment can be described thus: Activity of yeast glyoxalase 1. The procedure, abridged: as §1
For experiment [6], the species on record is Mus musculus. The experiment can be described thus: Activity of mouse liver glyoxalase.
A short description of experiment [7]: Ratio of Km for yeast glyoxalase 1 to Km for mouse liver glyoxalase.
Experiment [8] deals with Saccharomyces cerevisiae. The experiment can be described thus: Synergistic binding affinity to active site of yeast glyoxalase 1 using hemimercaptal as substrate at 0.1 to 0.3 mM in presence of free glutathione. The procedure, abridged:
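Yonetani–Thorell analysis with yeast glyoxalase I at 30 °C, pH 6.6 phosphate, read at 240 nm. Reciprocal velocity was plotted against inhibitor concentration at fixed hemimercaptal substrate and fixed free glutathione levels of 0.1, 2.0 or 5.0 mM.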

Molecules are shown by their SMILES. Active and inactive are the calls of the source. No cut-off for these calls is given here. Square brackets hold non-standard residues; d marks the D form. Peptide text beside a SMILES is read from it. * marks the point of attachment. Bn = c1ccc(C*)cc1; GABA = NCCCC(=O)O; βAla = NCCC(=O)O

One may read the Ki as a dissociation constant, usually derived from enzyme kinetics or from competition with a known ligand. With `N[C@@H](CSCc1ccc(Br)cc1)C(=O)NCC(=O)O`, the Ki in experiment [1] (read-out: Ki) is 0.58 mM. As to `N[C@@H](CCC(=O)N[C@@H](CSCc1ccc(Br)cc1)C(=O)NCC(=O)O)C(=O)O`, the inhibition result in experiment [2] was “Active”. The outcome in experiment [3] was Active. Broadly, the Kd is the concentration at which binding is half-saturated. As usually defined, the Km is the substrate concentration at which the rate is half of its maximum. For `CC(=O)C(O)SC[C@H](NC(=O)CC[C@H](N)C(=O)O)C(=O)NCC(=O)O` (stereo partly drawn), the Kd in experiment [4] was found to be 3.1 mM. In experiment [2], the inhibition entry was “Active”. Moreover, the Km in experiment [5] worked out at 500 µM; in experiment [6] it was 57 µM. In addition, in experiment [7], the Ratio is 10. Take `O=C(O)CCCC(=O)N[C@@H](CSCc1ccccc1)C(=O)NCC(=O)O`: in experiment [1] (read-out: Ki), the Ki is 3 mM. Take `O=C(O)CCC(=O)N[C@@H](CSCc1ccc(Br)cc1)C(=O)NCC(=O)O`: in experiment [1] (read-out: Ki), the Ki was determined as 0.4 mM.

`NCCC(=O)N[C@@H](CSCc1ccccc1)C(=O)NCC(=O)O` (H-[βAla]-Cys(Bn)-Gly-OH): in experiment [1] (read-out: Ki), the inhibitory constant (Ki) stood at 5.3 mM. Take `N[C@@H](CSCc1ccccc1)C(=O)NCC(=O)O`: the Ki entry in experiment [1] is given as “Not Active”. As for `NCCC(=O)N[C@@H](CSCc1ccc(Br)cc1)C(=O)NCC(=O)O`, the Ki in experiment [1] (read-out: Ki) was 1.5 mM. On to `O=C(O)CCCC(=O)N[C@@H](CSCc1ccc(Br)cc1)C(=O)NCC(=O)O`, for which the Ki in experiment [1] (read-out: Ki) stood at 0.32 mM. The result in experiment [8] was Active. In the case of `NCCCC(=O)N[C@@H](CSCc1ccc(Br)cc1)C(=O)NCC(=O)O`, the Ki in experiment [1] (read-out: Ki) turned out to be 1.2 mM. `NCCCC(=O)N[C@@H](CSCc1ccccc1)C(=O)NCC(=O)O` (H-[GABA]-Cys(Bn)-Gly-OH): the Ki in experiment [1] (read-out: Ki) worked out at 4.1 mM. Still for that read-out and setting: to `O=C(O)CCC(=O)N[C@@H](CSCc1ccccc1)C(=O)NCC(=O)O` belongs 4.5 mM.
